Reference: ChEMBL document CHEMBL5543124, “Lead Compound Development of SRC-3 Inhibitors with Improved Pharmacokinetic Properties and Anticancer Efficacy” (J Med Chem, 2024)
Activity calls are given as the source filed them. The rule behind the calls is not given here.

Columns and labels:
[1] = Cmax in CD-1 mouse at 1 mg/kg,iv administration measured upto 48 hrs by LC-MS/MS analysis; assay type: ADME, organism-based; settings: in vivo
Summary of the method: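 Single intravenous bolus in ICR male mice (n = 3, 6 weeks); dosing solution 0.5 mg/mL in 20% DMSO, 16% PEG, 4% dextrose in PBS. Tail-vein blood (10 μL) taken at 2, 5, 15, 30 min and 1, 2, 4, 8, 24, 48 h. Plasma quantified by LC-MS/MS against a 0.5–1000 ng/mL calibration; parameters from non-compartmental analysis.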

[2] = AUC (0 to t) in CD-1 mouse at 10 mg/kg,po administration measured upto 48 hrs by LC-MS/MS analysis; assay type: ADME, organism-based; settings: in vivo
Summary of the method: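 Oral gavage in ICR male mice (n = 3); dosing solution 1 mg/mL in 20% DMSO, 16% PEG, 4% dextrose in PBS. Tail-vein blood (10 μL) taken at 15, 30 min and 1, 2, 4, 8, 24, 48 h. Plasma quantified by LC-MS/MS against a 0.5–1000 ng/mL calibration; parameters from a non-compartmental extravascular model.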

[3] = Tmax in CD-1 mouse at 1 mg/kg,iv administration measured upto 48 hrs by LC-MS/MS analysis; assay type: ADME, organism-based; settings: in vivo
Summary of the method: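 Male ICR mice (n=3, 6 weeks) given 1 mg/kg i.v. from a 0.5 mg/mL solution in 20% DMSO/16% PEG/4% dextrose in PBS. Tail-vein blood (10 μL) drawn at 2, 5, 15 and 30 min and at 1, 2, 4, 8, 24 and 48 h. Plasma quantified by LC-MS/MS against 0.5–1000 ng/mL calibration standards with QC samples. Parameters from non-compartmental analysis.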

[4] = target: Prostaglandin G/H synthase 1 (Homo sapiens, UniProt P23219); experiment: Inhibition of COX1 (unknown origin); assay type: toxicity
Summary of the method: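 Tested in a commercial off-target safety screening panel of 78 targets. Values reported as RC50, taken as IC50 except for agonist mode, where RC50 is EC50.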

[5] = target: Nuclear receptor coactivator 3 (Homo sapiens) (UniProt Q9Y6Q9); experiment: Inhibition of recombinant His-tagged SRC-3 (unknown origin) expressed in baculovirus assessed as reduction in recruitment of p300 in ER complex at 0.15 uM incubated for 30 mins by pull-down based western blotting analysis
Summary of the method: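 Purified baculovirus-expressed His-SRC-3-flag (0.1 μg) preincubated with compound or vehicle for 30 min on ice. Then 0.1 μg recombinant ERα and His-p300 plus ERE-containing DNA oligo and 1 μM 17β-estradiol added, 1 h on ice. ER complexes immunoprecipitated with anti-ERα antibody; SRC-3 and p300 detected by western blot.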

Panc-1-Luc = experiment: Antitumor activity against human Panc-1-Luc cells orthotopically xenografted in SCID mouse assessed as reduction in tumor growth at 10 mg/kg,ip administration once daily for 63 days; assay type: functional, organism-based; settings: time 63.0 day
Summary of the method: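 Panc-1-Luc cells (0.5×10^6) implanted orthotopically in pancreas of male SCID mice (8 weeks). Mice randomized by luciferase imaging (n = 5/group); from day 8 given 10 mg/kg or vehicle daily. Tumor measured weekly by luciferase imaging and calipers (length × width²/2), body weight weekly; tumors harvested at day 63.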

[6] = Cytotoxicity against CD-1 mouse Primary hepatocyte assessed as inhibition of cell growth incubated for 72 hrs by MTT assay; assay type: toxicity, cell-based; settings: primary hepatocytes
MDA-MB-468 = experiment: Cytotoxicity against human MDA-MB-468 cells assessed as change in gene expression observed after 12 hrs by RNA-seq assay
[7] = Stability in CD-1 mouse plasma at 37.7 micromol/kg,ip administration measured after 22 hrs by LC-MS/MS analysis; assay type: ADME, cell-free; settings: at 37.7 µmol/kg
Summary of the method: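 Female CD-1 mice (n=3) dosed i.p. at 37.7 μmol/kg (equimolar across compounds). Blood (20 μL) drawn at 0.25, 5 and 22 h and processed to plasma. Drug levels quantified by LC-MS/MS.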

[8] = Tmax in CD-1 mouse at 10 mg/kg,po administration measured upto 48 hrs by LC-MS/MS analysis; assay type: ADME, organism-based; settings: in vivo
Summary of the method: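 Male ICR mice (n=3) dosed by oral gavage at 10 mg/kg from a 1 mg/mL solution in 20% DMSO/16% PEG/4% dextrose in PBS. Tail-vein blood (10 μL) drawn at 15 and 30 min and at 1, 2, 4, 8, 24 and 48 h. Plasma quantified by LC-MS/MS against calibration standards. Parameters from non-compartmental extravascular model.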

[9] = Toxicity in SCID mouse orthotopically xenografted with human Panc-1-Luc cells assessed as change in body weight at 10 mg/kg,ip administration once daily for 63 days; assay type: organism-based; settings: in vivo, 1512 h, time 63 day
Summary of the method: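 Male SCID mice (8 weeks) received orthotopic pancreatic implants of Panc-1-Luc cells (0.5×10^6 per mouse). Mice randomized by luciferase imaging (n=5 per group). From day 8, dosed 10 mg/kg i.p. or solvent vehicle once daily. Body weight recorded weekly; mice euthanized at day 63.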

PANC-1 = experiment: Cytotoxicity against human PANC-1 cells assessed as inhibition of cell growth incubated for 72 hrs by MTT assay; assay type: functional, cell-based; settings: PANC-1, 72 h
Summary of the method: (§1)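 Cells seeded and grown to 70–80% confluence, then exposed for 72 h to a titration series (0.2–1000 nM). Viability read by MTT relative to untreated cells, with 6 replicates per concentration. IC50 fitted with a Hill-slope model.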

[10] = Oral bioavailability in CD-1 mouse at 10 mg/kg administration measured upto 48 hrs by LC-MS/MS analysis; assay type: ADME, organism-based; settings: in vivo
BT-474 = experiment: Cytotoxicity against human BT-474 cells assessed as inhibition of cell growth incubated for 72 hrs by MTT assay; assay type: functional, cell-based; settings: BT-474, 72 h; summary of the method: as §1
Prostate cancer organoid = experiment: Antitumor activity against patient derived Prostate cancer PDX organoid assessed as reduction in organoid growth measured after 2 weeks; assay type: functional, tissue-based; settings: Homo sapiens
Summary of the method: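 Single cells from prostate cancer PDX tumors (collagenase I/III digest); 20000 cells embedded in collagen gel and cultured overnight, then treated or vehicle for 14 days with at least 5 wells per dose. Organoids imaged and counted on day 14; groups compared by Student t test.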

Chain of Prostaglandin G/H synthase 1 (P23219 whole entry): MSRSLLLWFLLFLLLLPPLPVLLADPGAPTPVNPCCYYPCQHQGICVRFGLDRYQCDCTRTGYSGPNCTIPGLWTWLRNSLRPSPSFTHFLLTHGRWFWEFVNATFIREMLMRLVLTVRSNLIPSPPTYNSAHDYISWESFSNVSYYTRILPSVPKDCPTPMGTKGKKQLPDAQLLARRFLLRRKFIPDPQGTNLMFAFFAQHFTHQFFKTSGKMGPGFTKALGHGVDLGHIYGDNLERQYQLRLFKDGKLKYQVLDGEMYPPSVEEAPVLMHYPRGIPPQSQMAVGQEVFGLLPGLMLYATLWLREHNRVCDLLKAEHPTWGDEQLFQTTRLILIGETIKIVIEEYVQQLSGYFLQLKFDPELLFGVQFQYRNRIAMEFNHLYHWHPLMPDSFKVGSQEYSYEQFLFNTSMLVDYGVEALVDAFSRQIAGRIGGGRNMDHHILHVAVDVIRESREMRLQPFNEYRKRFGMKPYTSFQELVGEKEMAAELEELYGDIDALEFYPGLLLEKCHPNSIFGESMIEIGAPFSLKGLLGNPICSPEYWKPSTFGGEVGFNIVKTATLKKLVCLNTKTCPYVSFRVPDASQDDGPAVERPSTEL
Chain of Nuclear receptor coactivator 3 (Homo sapiens) (Q9Y6Q9 2-1424 limits assumed): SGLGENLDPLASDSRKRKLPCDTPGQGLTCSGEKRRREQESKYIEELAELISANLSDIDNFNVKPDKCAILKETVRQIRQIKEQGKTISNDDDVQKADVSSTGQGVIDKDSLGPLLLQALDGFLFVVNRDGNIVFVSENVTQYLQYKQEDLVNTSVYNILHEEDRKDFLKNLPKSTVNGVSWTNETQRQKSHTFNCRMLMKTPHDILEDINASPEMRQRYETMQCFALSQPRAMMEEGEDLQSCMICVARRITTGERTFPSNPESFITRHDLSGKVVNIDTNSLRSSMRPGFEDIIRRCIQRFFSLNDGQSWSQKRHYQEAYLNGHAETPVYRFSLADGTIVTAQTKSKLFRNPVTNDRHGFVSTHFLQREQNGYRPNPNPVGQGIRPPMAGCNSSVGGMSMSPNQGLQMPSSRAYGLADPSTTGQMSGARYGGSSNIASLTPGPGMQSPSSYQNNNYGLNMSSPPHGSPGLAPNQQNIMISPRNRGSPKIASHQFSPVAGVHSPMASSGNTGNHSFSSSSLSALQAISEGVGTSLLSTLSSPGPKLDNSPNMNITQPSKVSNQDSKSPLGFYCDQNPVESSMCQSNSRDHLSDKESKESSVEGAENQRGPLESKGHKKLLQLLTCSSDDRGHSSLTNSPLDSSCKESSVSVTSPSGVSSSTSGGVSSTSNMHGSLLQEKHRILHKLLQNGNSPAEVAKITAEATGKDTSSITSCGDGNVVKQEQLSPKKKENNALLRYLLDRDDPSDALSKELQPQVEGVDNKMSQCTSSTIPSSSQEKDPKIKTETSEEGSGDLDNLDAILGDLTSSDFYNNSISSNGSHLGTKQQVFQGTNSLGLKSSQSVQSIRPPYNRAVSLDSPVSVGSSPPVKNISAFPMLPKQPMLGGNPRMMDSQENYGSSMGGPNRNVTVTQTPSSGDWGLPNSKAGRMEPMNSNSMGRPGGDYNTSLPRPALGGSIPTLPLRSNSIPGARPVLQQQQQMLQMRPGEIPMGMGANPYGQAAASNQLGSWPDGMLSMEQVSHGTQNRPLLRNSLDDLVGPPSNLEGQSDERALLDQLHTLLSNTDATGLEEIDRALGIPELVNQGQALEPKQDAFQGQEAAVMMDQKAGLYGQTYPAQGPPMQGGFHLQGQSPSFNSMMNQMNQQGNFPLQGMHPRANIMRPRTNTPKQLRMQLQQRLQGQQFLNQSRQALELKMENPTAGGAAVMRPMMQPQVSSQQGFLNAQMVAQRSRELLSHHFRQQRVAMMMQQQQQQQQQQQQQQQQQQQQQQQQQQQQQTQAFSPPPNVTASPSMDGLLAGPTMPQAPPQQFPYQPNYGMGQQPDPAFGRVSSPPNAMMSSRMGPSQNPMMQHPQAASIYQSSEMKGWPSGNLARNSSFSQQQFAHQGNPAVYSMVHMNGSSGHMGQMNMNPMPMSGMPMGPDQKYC

- Cmax [1]: 1066 ng/mL
- AUCt [2]: 1719 ng·h/mL
- Tmax [3]: 1.98 min
- inhibition [5]: Active
- Stability [7]: Stable
- Tmax [8]: 15 min
- F [10]: 24.6%
Compound: C/C(=N\N=c1/[nH]c2cc(F)c(F)cc2n1C)c1ccc(F)cn1
- IC50 [4]: 3100 nM
- Activity (Panc-1-Luc): Active
- IC50 at 72 h [6]: > 1000 nM
- Activity (MDA-MB-468): Active
- Activity [9]: Non-Toxic
- IC50 (PANC-1): 29 nM
- IC50 (BT-474): 0.8 nM
- Activity (Prostate cancer organoid): Active
